The sample as a whole holds a higher share of hits than the screen did.
A1 apoptosis 2: blocks A1, raising caspase activity | MEF A1-2A-BIM cells, caspase-Glo luminescence, 3 h; percent of clofoctol response, DMSO zero | AID 2465 | 24,000 tested, under 10 active | caspase activation, % (no concentration beside the values); in the data active means caspase activation above about 5.9%
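Test system – A1-2A-BIM-expressing MEF cells · Input – 2500 cells/well · Medium – RPMI-1640 growth medium with 10% FBS · Compound dosing – 50 nL pinned compound · Timing – 3 h compound exposure at 37 °C · Technique – Caspase-Glo luminescence (DEVD substrate) · Evaluation – Caspase-3/7 activity from luminescence increase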
INS-1E ATP HTS: rescue of cytokine-induced death in INS-1E beta cells; protection from cytokine-induced ATP loss, % at 10 µM; hit rate 0.1% among 20,000; INS-1E cytokine-induced death, ATP luminescence, 48 h; normalised: neutral wells 0, positive control 100;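 active means mean replicate protection from cytokine-induced ATP loss at least 50% and at least 75% of replicates each reaching 50%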
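assay system = INS-1E rat insulinoma cells | amount = 8000 cells per well | medium = phenol-red-free RPMI with 5% fetal bovine serum | doses = one compound concentration, pin transfer | timing = 48 h cytokine plus compound treatment, 10 min reagent incubation | also added = IL-1β, TNF-α and IFN-γ cytokine mix | signal = CellTiter-Glo luminescence measuring cellular ATP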
T cruzi HTS: inhibitors of intracellular Trypanosoma cruzi | intracellular Trypanosoma cruzi in host cells, plate reader | activity score (inhibition), % at 5.01 µM | hit rate 4.9% among 22,000; in the data active means activity score above about 55%;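 further: parasites and compound incubated about four days before reading; 0% = median of neutral control wells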
Numbers without * were called inactive.

For C[C@@H]1CN([C@@H](C)CO)C(=O)c2cccc(NS(=O)(=O)c3cn(C)cn3)c2O[C@H]1CN(C)CC1CCCCC1 the results were INS-1E ATP HTS 3.9 and T cruzi HTS 61.7*.
O=C1CS(=O)(=O)C(c2ccccc2)N1c1ccc(-c2ccccc2)cc1 (stereo not given) was read as A1 apoptosis 2 -1.5.
`C[C@H](CO)N1C[C@H](C)[C@H](CN(C)Cc2ccccc2)Oc2ccc(NC(=O)Cc3ccccc3)cc2CC1=O` gave A1 apoptosis 2 0.0, INS-1E ATP HTS -4.1 and T cruzi HTS 28.6.
NC(=O)COc1ccccc1/C=N/NC(=O)CCCCCC(=O)NO was read as A1 apoptosis 2 0.7.
O=C(CCCCCCC(=O)Nc1ccccc1O)N/N=C/[C@H](O)[C@@H](O)[C@H](O)[C@H](O)CO was read as A1 apoptosis 2 0.3, INS-1E ATP HTS -5.0 and T cruzi HTS 1.5.
Screening C[C@@H]1CCCCO[C@H](CN(C)Cc2ccc(Cl)c(Cl)c2)[C@@H](C)CN([C@H](C)CO)C(=O)c2cc(NC(=O)Nc3ccc4c(c3)OCO4)ccc2O1 returned INS-1E ATP HTS -26.3 and T cruzi HTS 68.6*.
For C[C@@H]1CN([C@H](C)CO)C(=O)c2cccc(NC(=O)CCCCCC(=O)Nc3ccccc3N)c2O[C@@H]1CN(C)Cc1ccc(-c2ccccc2)cc1 the results were A1 apoptosis 2 -0.3, INS-1E ATP HTS 6.9 and T cruzi HTS inconclusive.
`C[C@H]1CN([C@@H](C)CO)C(=O)Cc2cc(NC(=O)NC3CCCCC3)ccc2O[C@H]1CN(C)Cc1ccc(-c2ccccc2)cc1` gave INS-1E ATP HTS -34.8 and T cruzi HTS 67.3*.
For C[C@@H]1CN([C@@H](C)CO)C(=O)c2cccc(NC(=O)c3ccc(-c4nccs4)cc3)c2O[C@H]1CN(C)CC1CCCCC1 the results were A1 apoptosis 2 1.1, INS-1E ATP HTS -43.3 and T cruzi HTS 64.0*.
Screening C=CCOC(=O)[C@]12O[C@@]3(COC[C@H](c4ccccc4)N3C1=O)[C@H]1C(=O)N(c3ccccc3)C(=O)[C@H]12 returned A1 apoptosis 2 -0.8.
Screening C[C@@H]1CN([C@@H](C)CO)C(=O)Cc2cc(NC(=O)NC3CCCCC3)ccc2O[C@@H]1CN(C)Cc1ccc(Cl)c(Cl)c1 returned INS-1E ATP HTS -59.4 and T cruzi HTS 50.3.
For C[C@H](CO)N1C[C@H](C)[C@H](CN(C)C(=O)Nc2ccc(C(F)(F)F)cc2)Oc2c(NC(=O)c3ccc(-c4nccs4)cc3)cccc2C1=O the results were INS-1E ATP HTS -55.3 and T cruzi HTS inconclusive.
`C[C@@H]1CN([C@@H](C)CO)C(=O)c2cc(NC(=O)Nc3cccc4ccccc34)ccc2O[C@H]1CN(C)S(=O)(=O)c1ccccc1` gave INS-1E ATP HTS -4.5 and T cruzi HTS 24.3.
Screening Cc1noc(C)c1S(=O)(=O)Nc1ccc2c(c1)CC(=O)N([C@H](C)CO)C[C@@H](C)[C@@H](CN(C)Cc1ccc(Cl)c(Cl)c1)O2 returned INS-1E ATP HTS -28.4 and T cruzi HTS 60.6*.
C[C@H]1CN([C@@H](C)CO)C(=O)Cc2cc(NC(=O)Nc3ccc(F)cc3)ccc2O[C@@H]1CN(C)Cc1ccc(Oc2ccccc2)cc1 was read as INS-1E ATP HTS -24.9 and T cruzi HTS 70.3*.
[N-]=[N+]=NCc1ccccc1C[C@@]1(C(=O)NCCN2CCOCC2)N=C(c2ccc(OCCCO)cc2)O[C@@H]1c1ccccc1 was read as A1 apoptosis 2 0.0.
`C[C@@H](O)[C@@H](O)[C@@H](O)C/C=N/NC(=O)c1cccc(C(=O)NO)c1` gave A1 apoptosis 2 1.1, INS-1E ATP HTS 4.9 and T cruzi HTS -11.7.
Screening O=C(CCCCCC(=O)N/N=C/c1cc(Cl)cc(Cl)c1O)NO returned A1 apoptosis 2 0.7.
Screening C[C@@H]1CCCCO[C@H](CN(C)C(=O)NC2CCCCC2)[C@H](C)CN([C@@H](C)CO)C(=O)c2cc(NC(=O)Nc3ccc(C(F)(F)F)cc3)ccc2O1 returned A1 apoptosis 2 1.3.
For O=C(N/N=C/c1ccccc1Cl)c1ccccn1 the results were A1 apoptosis 2 -9.6, INS-1E ATP HTS -1.8 and T cruzi HTS -11.6.
Cc1noc(C)c1S(=O)(=O)N(C)C[C@H]1Oc2ccc(NC(=O)Nc3ccc(C(F)(F)F)cc3)cc2CC(=O)N([C@@H](C)CO)C[C@H]1C was read as A1 apoptosis 2 -1.1, INS-1E ATP HTS 1.0 and T cruzi HTS 65.8*.
Screening COC(=O)CCCCCCC(=O)N/N=C/c1ccc(OC)c(OC)c1 returned A1 apoptosis 2 -0.6, INS-1E ATP HTS 8.1 and T cruzi HTS 10.5.
`O=C(CCCCCCC(=O)Nc1ccccc1O)N/N=C/c1ccc(O)cc1Br` gave A1 apoptosis 2 0.0, INS-1E ATP HTS 6.6 and T cruzi HTS -3.2.
C[C@@H]1CN([C@@H](C)CO)C(=O)Cc2cc(NS(=O)(=O)c3ccc(F)cc3)ccc2O[C@@H]1CN(C)Cc1ccccc1 was read as INS-1E ATP HTS -8.3 and T cruzi HTS 40.3.
Screening C[C@H](CO)N1C[C@H](C)[C@@H](CN(C)Cc2ccccc2)Oc2c(NC(=O)c3ccncc3)cccc2C1=O returned INS-1E ATP HTS -6.5 and T cruzi HTS 79.2*.
C[C@H]1CN([C@@H](C)CO)C(=O)Cc2cc(NC(=O)Nc3ccc(C(F)(F)F)cc3)ccc2O[C@H]1CN(C)Cc1ccc(Oc2ccccc2)cc1 was read as A1 apoptosis 2 -1.3, INS-1E ATP HTS -18.8 and T cruzi HTS 4.4.
Screening C[C@H](CO)N1C[C@H](C)[C@@H](CN(C)Cc2ccc(Cl)c(Cl)c2)Oc2ccc(NC(=O)Cc3cn(C)c4ccccc34)cc2C1=O returned A1 apoptosis 2 -0.5, INS-1E ATP HTS -8.7 and T cruzi HTS -4.0.
Screening COc1ccc(CN(C)C[C@@H]2Oc3c(NC(=O)c4ccncc4)cccc3C(=O)N([C@H](C)CO)C[C@H]2C)cc1 returned A1 apoptosis 2 1.3, INS-1E ATP HTS 3.6 and T cruzi HTS 76.3*.
Screening O=C(CCCCCCC(=O)Nc1ccccc1O)N/N=C/c1ccc(C(=O)O)cc1 returned INS-1E ATP HTS -1.0 and T cruzi HTS -9.7.
Screening O=C(N/N=C/c1cc(Cl)cc(Cl)c1O)c1ccccn1 returned A1 apoptosis 2 -2.5, INS-1E ATP HTS -63.3 and T cruzi HTS 71.0*.
`C[C@H](CO)N1C[C@H](C)[C@H](CN(C)S(=O)(=O)c2ccc(C#N)cc2)Oc2ncc(C#Cc3ccccc3)cc2C1=O` gave A1 apoptosis 2 0.2 and T cruzi HTS 39.9.
For COc1ccc(CN2C(C)Cc3cc(OC)c(OC)cc3C2C)cc1 (stereo not given) the results were A1 apoptosis 2 1.0.
COc1cc(/C=N/NC(=O)c2cccc(C(=O)NO)c2)c(Br)cc1O was read as A1 apoptosis 2 1.6, INS-1E ATP HTS 1.5 and T cruzi HTS -12.4.

Screening data: PubChem BioAssay, Broad Institute
